Reference: ChEMBL document CHEMBL3526048, “In vitro metabolism of rivoglitazone, a novel peroxisome proliferator-activated receptor γ agonist, in rat, monkey, and human liver microsomes and freshly isolated hepatocytes” (Drug Metab Dispos, 2011)

Tests used:
Format in all cases: ADME
Cytochrome P450 3A5 = Cytochrome P450 3A5 (Homo sapiens, UniProt P20815); assay: Activity of human CYP3A5 expressed in microsomes isolated from baculovirus infected insect cell assessed as enzyme-mediated compound formation treated with [14C]-rivoglitazone at 20 uM after 2 hrs by radio-HPLC/LC-MS/MS analysis in presence of NADPH-generating system
Sequence of Cytochrome P450 3A5 (P20815 whole entry): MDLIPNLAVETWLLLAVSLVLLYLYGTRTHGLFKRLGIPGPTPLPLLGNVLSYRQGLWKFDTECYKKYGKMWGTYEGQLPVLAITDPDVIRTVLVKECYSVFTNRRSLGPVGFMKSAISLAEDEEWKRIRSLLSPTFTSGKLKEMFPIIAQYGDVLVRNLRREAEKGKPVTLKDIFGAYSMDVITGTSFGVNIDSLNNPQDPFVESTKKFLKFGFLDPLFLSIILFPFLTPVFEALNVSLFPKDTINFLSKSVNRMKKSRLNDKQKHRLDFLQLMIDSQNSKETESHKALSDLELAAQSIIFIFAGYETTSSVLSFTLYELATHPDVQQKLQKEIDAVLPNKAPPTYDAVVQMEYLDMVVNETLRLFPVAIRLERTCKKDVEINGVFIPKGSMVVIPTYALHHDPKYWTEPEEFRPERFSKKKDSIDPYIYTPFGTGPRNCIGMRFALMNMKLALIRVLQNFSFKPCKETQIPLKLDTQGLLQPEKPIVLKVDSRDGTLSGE
Summary of the method: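 cDNA-expressed human CYP3A5 in baculovirus-insect-cell microsomes (1 mg/ml protein) was incubated with [¹⁴C]rivoglitazone (20 μM) in 50 mM potassium phosphate (pH 7.4) or 100 mM Tris-HCl (pH 7.5). NADPH-generating system: 2 mM NADP⁺, 20 mM glucose 6-phosphate, 2 units/ml G6PDH, 10 mM MgCl₂. Incubation ran 2 h at 37°C with shaking; insect-cell control supersomes served as control. Acetonitrile stop, supernatant concentrated, then radio-HPLC, LC-MS and LC-MS/MS.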

[1] = target: T1, UDP-glucuronosyltransferase 1A6 (Homo sapiens, UniProt P19224); assay: Activity of human UGT1A6 expressed in microsomes isolated from baculovirus infected insect cell assessed as enzyme-mediated (2S,3S,4S,5R,6R)-3,4,5-trihydroxy-6-(5-(4-((6-methoxy-1-methyl-1H-benzo[d]imidazol-2-yl)methoxy)benzyl)-2,4-dioxothiazolidin-3-yl)tetrahydro-2H-pyran-2-carboxylic acid formation at 20 uM after 4 hrs by radio-HPLC/LC-MS/MS analysis in presence of UDPGA
T1 sequence (P19224 whole entry): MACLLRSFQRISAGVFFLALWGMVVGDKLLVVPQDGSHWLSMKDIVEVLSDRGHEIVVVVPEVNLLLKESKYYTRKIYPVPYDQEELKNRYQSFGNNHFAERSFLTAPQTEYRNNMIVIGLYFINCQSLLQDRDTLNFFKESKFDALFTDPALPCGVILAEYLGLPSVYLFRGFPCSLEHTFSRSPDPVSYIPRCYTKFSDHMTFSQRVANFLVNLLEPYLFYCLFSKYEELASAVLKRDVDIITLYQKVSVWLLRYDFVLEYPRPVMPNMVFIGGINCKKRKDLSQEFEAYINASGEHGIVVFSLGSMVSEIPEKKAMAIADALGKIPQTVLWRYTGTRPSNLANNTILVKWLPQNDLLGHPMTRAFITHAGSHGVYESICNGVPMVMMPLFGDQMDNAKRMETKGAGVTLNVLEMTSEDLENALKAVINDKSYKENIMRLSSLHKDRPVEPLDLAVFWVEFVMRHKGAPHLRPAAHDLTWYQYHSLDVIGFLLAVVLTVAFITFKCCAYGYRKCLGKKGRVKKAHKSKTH

Liver microsome [2] = assay: Drug metabolism in human liver microsomes assessed as formation of 5-(4-((6-hydroxy-1-methyl-1H-benzo[d]imidazol-2-yl)methoxy)benzyl)thiazolidine-2,4-dione at 20 uM after 2 hrs by radio-HPLC/LC-MS/MS analysis in presence of NADPH-generating system and NADPH-generating system/SAM
Cytochrome P450 2C19 = Cytochrome P450 2C19 (Homo sapiens, UniProt P33261); assay: (§1) Activity of human CYP2C19 expressed in microsomes isolated from baculovirus infected insect cell assessed as enzyme-mediated (2S,3S,4S,5R,6R)-6-((1-carboxy-2-(4-((6-methoxy-1-methyl-1H-benzo[d]imidazol-2-yl)methoxy)phenyl)ethylthio)carbonylamino)-3,4,5-trihydroxytetrahydro-2H-pyran-2-carboxylic acid formation at 20 uM after 2 hrs by radio-HPLC/LC-MS/MS analysis in presence of NADPH-generating system/SAM
Sequence of Cytochrome P450 2C19 (P33261 whole entry): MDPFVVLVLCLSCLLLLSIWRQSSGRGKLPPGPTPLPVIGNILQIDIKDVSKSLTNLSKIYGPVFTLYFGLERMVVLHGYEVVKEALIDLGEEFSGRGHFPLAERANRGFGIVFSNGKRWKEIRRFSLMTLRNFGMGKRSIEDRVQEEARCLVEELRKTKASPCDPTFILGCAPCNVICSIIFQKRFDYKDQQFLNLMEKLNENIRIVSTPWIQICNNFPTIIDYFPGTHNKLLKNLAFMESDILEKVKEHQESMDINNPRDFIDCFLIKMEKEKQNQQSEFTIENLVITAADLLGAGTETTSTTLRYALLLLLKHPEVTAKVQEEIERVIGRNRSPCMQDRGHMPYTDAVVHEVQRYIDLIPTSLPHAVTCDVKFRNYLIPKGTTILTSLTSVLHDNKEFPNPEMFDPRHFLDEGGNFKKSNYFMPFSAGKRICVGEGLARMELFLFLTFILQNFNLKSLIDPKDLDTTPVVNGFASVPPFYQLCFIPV

Liver microsome [3] = assay: Drug metabolism in human liver microsomes assessed as formation of 2-amino-3-((1-carboxy-2-(4-((6-methoxy-1-methyl-1H-benzo[d]imidazol-2-yl)methoxy)phenyl)ethyl)disulfanyl)propanoic acid at 20 uM by radio-HPLC/LC-MS/MS analysis
[4] = target: T2, UDP-glucuronosyltransferase 2B7 (Homo sapiens, UniProt P16662); assay: Activity of human UGT2B7 expressed in microsomes isolated from baculovirus infected insect cell assessed as enzyme-mediated 3-(4-((6-methoxy-1-methyl-1H-benzo[d]imidazol-2-yl)methoxy)phenyl)-2-(methylsulfonyl)propanamide formation at 20 uM after 4 hrs by radio-HPLC/LC-MS/MS analysis in presence of NADPH-generating system/SAM
T2 sequence (P16662 whole entry): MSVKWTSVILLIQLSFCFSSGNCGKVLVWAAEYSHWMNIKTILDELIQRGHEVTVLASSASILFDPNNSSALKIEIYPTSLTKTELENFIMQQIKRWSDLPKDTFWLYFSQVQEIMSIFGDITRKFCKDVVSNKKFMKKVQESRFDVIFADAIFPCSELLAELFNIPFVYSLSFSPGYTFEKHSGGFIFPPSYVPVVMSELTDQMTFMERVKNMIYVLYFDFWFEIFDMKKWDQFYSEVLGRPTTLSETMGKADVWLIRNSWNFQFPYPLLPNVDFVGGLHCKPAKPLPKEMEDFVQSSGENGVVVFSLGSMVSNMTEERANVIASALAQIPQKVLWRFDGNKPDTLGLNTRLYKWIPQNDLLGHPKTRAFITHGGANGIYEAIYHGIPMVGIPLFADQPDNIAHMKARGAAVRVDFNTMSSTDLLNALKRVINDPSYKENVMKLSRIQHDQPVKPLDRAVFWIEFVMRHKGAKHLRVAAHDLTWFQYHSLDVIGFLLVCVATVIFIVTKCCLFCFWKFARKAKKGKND

Cytochrome P450 2D6 [5] = target: T3, Cytochrome P450 2D6 (Homo sapiens, UniProt P10635); assay: Activity of human CYP2D6 expressed in microsomes isolated from baculovirus infected insect cell assessed as enzyme-mediated 3-(4-((6-methoxy-1-methyl-1H-benzo[d]imidazol-2-yl)methoxy)phenyl)-2-(methylthio)propanamide formation at 20 uM after 2 hrs by radio-HPLC/LC-MS/MS analysis in presence of NADPH-generating system/SAM
T3 sequence (P10635 whole entry): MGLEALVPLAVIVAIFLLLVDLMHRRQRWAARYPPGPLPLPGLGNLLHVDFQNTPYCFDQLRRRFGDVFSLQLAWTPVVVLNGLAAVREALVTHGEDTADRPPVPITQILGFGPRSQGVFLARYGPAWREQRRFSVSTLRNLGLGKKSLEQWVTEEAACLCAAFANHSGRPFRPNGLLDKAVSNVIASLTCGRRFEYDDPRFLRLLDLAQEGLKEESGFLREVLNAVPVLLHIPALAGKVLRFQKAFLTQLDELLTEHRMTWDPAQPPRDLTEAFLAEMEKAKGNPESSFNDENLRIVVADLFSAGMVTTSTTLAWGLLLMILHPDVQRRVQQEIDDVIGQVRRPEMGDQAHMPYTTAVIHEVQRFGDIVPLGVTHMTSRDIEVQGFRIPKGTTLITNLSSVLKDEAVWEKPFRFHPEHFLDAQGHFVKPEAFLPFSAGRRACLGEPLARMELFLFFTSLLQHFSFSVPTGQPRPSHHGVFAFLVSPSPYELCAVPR

[6] = target: T4, UDP-glucuronosyltransferase 1A3 (Homo sapiens, UniProt P35503); assay: Activity of human UGT1A3 expressed in microsomes isolated from baculovirus infected insect cell assessed as enzyme-mediated 2-mercapto-3-(4-((6-methoxy-1-methyl-1H-benzo[d]imidazol-2-yl)methoxy)phenyl)propanamide formation at 20 uM after 4 hrs by radio-HPLC/LC-MS/MS analysis in presence of NADPH-generating system and NADPH-generating system/SAM in presence of UDPGA and UDPGA/SAM
T4 sequence (P35503 whole entry): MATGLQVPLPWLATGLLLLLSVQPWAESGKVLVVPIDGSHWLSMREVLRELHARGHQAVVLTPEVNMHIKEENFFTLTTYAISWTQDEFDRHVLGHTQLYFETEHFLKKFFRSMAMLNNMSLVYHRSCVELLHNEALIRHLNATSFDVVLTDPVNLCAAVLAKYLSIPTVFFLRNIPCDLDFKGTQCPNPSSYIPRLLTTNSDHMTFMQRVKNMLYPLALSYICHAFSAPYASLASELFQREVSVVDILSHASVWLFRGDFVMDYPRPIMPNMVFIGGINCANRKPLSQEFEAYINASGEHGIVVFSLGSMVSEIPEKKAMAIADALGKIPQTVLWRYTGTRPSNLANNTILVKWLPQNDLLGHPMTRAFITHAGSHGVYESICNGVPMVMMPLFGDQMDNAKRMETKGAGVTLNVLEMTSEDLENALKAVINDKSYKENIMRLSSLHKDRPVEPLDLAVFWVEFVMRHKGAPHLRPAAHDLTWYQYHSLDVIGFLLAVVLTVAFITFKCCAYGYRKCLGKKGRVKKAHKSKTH

Cytochrome P450 2D6 [7] = target: T3, Cytochrome P450 2D6; assay: as §1, with “CYP2D6” for “CYP2C19”
Liver microsome [8] = assay: Drug metabolism in human liver microsomes assessed as formation of 3-(4-((6-methoxy-1-methyl-1H-benzo[d]imidazol-2-yl)methoxy)phenyl)-2-(methylthio)propanamide at 20 uM after 2 hrs by radio-HPLC/LC-MS/MS analysis in presence of NADPH-generating system/SAM

| Structure (SMILES) | Drug metabolism (Cytochrome P450 3A5) | Drug metabolism [1] | Drug metabolism (Liver microsome [2]) | Drug metabolism (Cytochrome P450 2C19) | Drug metabolism (Liver microsome [3]) | Drug metabolism [4] | Drug metabolism (Cytochrome P450 2D6 [5]) | Drug metabolism [6] | Drug metabolism (Cytochrome P450 2D6 [7]) | Drug metabolism (Liver microsome [8]) |
| --- | --- | --- | --- | --- | --- | --- | --- | --- | --- | --- |
| COc1ccc2nc(COc3ccc(CC(S)C(=O)O)cc3)n(C)c2c1 (stereo not given) | metabolite_detected |  |  |  |  |  |  |  |  |  |
| COc1ccc2nc(COc3ccc(C[14CH]4SC(=O)NC4=O)cc3)n(C)c2c1.Cl (racemic) |  | metabolite_not_detected | metabolite_detected | metabolite_not_detected | metabolite_not_detected | metabolite_not_detected | metabolite_not_detected | metabolite_not_detected | metabolite_not_detected | metabolite_detected |
